This note sets out measurements from article PMC13065758 (Nature Communications, 2026).

Data set [1] is described as follows: Plasma stability assay, human plasma. It counts as in vitro ADME. The essentials: (§1)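 Test compound was spiked at 10 μM into human or mouse plasma and incubated at 37 °C with shaking for 0, 30 or 120 min. Proteins were precipitated with acetonitrile containing 1 μM chlorpropamide internal standard and removed by centrifugation. Analyte/internal-standard area ratios were measured by LC-MS/MS and expressed as percent remaining versus 0 min.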

The nature of data set [2]: Plasma stability assay, mouse plasma. It counts as in vitro ADME. In short, it runs like this:
as §1

In general, fraction remaining refers to what is left of the initial amount, in per cent. Low values mean a greater loss, high ones greater stability.

`CCN(CC)CCOC(=O)c1ccc(N)cc1` [Procaine]: the results for the amount remaining at 2 h, 10 μM in data set [1] and in data set [2] were 0.03% and 3.13%, respectively.
